The values below come from publication PMC5824357 (RNA, 2018).

The test system of assay [1] is F-Luc-5BoxB mRNA. Description: Tethering assay in S2 cells, F-Luc-5BoxB reporter. The class given is cell-based, Drosophila melanogaster. The following applies: for repression/degradation activity in tethering: λN-HA-tagged, S2 cells, harvested 3 days after transfection.
In assay [2] the target is Dm CN9BD–CAF40 complex (Drosophila melanogaster) (UniProt Q7JVP2). The assay is described as follows: ITC.
Assay [3] deals with T1, Hs CAF40 (ARM domain, residues R19–E285) (human, UniProt Q92600 19-285). The assay is described as follows: crystal structure.
Assay [4] deals with T2, Hs NOT1 CN9BD–CAF40 complex (human, UniProt A5YKK6;Q92600). Description: pull-down.
Assay [5] has as its target GST-tagged Hs CAF40 (ARM domain) (human, UniProt Q92600). The assay is described as follows: pull-down.
Assay [6] relates to Dm NOT1-CN9BD–CAF40 complex. The assay is described as follows: In vitro MBP pull-down, Dm CN9BD–CAF40. The class given is binding, Drosophila melanogaster. The following applies: MBP-tagged proteins, amylose resin, 50 mM HEPES pH 7.5, 200 mM NaCl, 2 mM DTT, 1 h; SDS-PAGE, Coomassie. A digest of the protocol: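 Proteins were expressed in E. coli BL21 (DE3) Star overnight at 20°C. Tethered-protein constructs carried an N-terminal MBP tag and were purified by amylose resin, anion exchange and gel filtration. MBP (20 µg, negative control) or MBP fusion (40 µg) was incubated 1 h with equimolar purified CCR4–NOT modules plus amylose resin. Beads were washed five times and eluted with 25 mM maltose. Eluates were TCA-precipitated and analysed by SDS-PAGE/Coomassie.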

The target in assay [7] is T1, Hs CAF40 (ARM domain, residues R19–E285). Description: crystal structure. The source holds these as a separate data set.
Assay [8] has as its target T2, Hs NOT1 CN9BD–CAF40 complex. The assay is described as follows: crystal structure.
Assay [9] concerns F-Luc-5BoxB-A95C7-HhR. Description: Tethering assay in S2 cells, F-Luc-5BoxB-A95C7-HhR reporter. Type of assay: cell-based, Drosophila melanogaster.

Read-outs that look alike come from different tables or passages of the source. Ends that are not written are not given here. λN = λN tag that binds BoxB hairpins, for tethering; HA = not defined here

T2 sequence (Q92600 19-285, one chain of several): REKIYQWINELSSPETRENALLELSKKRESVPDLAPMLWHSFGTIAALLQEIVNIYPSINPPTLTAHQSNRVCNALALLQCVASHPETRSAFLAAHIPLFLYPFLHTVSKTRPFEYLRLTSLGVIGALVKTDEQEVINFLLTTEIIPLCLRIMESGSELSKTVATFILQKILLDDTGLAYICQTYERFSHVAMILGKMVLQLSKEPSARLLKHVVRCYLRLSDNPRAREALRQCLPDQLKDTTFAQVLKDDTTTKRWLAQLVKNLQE
T1 sequence (Q92600 19-285): as the sequence (Q92600 19-285, one chain of several) above
Sequence of GST-tagged Hs CAF40 (ARM domain) (Q92600 19-285): as the sequence (Q92600 19-285, one chain of several) above

With “fragment D13–E36 fused to GST: λN-HA-GST-Bam 13–36 ({λN-HA-GST}-DDQQLDHNFKQMEEHLALMVEGNE; reading uncertain; UniProt P22745 13-36, looked up, fragment)”, the “repression/degradation activity in tethering” value in [1] is “sufficient to induce the repression and degradation of the F-Luc-5BoxB mRNA to a similar extent as full-length Bam”.
As a reminder, the Kd is the concentration at which binding is half-saturated. For “Bam CBM peptide (residues D13–E36) (from UniProt P22745 13-36)”, in assay [2], the Kd stood at 183 nM. In other words, the sub-micromolar range.

B1: Hs NOT1 CN9BD (residues V1351–L1588) (domain or fragment)
chain: VPPQPQYSYHDINVYSLAGLAPHITLNPTIPLFQAHPQLKQCVRQAIERAVQELVHPVVDRSIKIAMTTCEQIVRKDFALDSEESRMRIAAHHMMRNLTAGMAMITCREPLLMSISTNLKNSFASALRTASPQQREMMDQAAAQLAQDNCELACCFIQKTAVEKAGPEMDKRLATEFELRKHARQEGRRYCDPVVLTYQAERMPEQIRLKVGGVDPKQLAVYEEFARNVPGFLPTNDL
In the case of B1, the binding result in assay [3] is “binds”.
For DDQQLDHNFKQMEEHLALMVEGNE (domain or fragment) [MBP-tagged Bam CBM], the binding result in [4] and in assay [5] was “binds” throughout.

B2: ΔCBM: Bam Δ13–36 (protein)
chain: MLNARDVCPEGNNEDPRKATCEYEDTNEDGATCTSGVLSEIQENFGRLRLCDVTAPLLEFHGLDCLQQIQKRSRHFAFDGSPAKKSRSGGVLVTGPKQKQLQKENVWNRKSKGSASADNIEKLPITIEKLHMIGLHGDCLEHNAVLRLMNLFRSLHDHLTADLGFSRQNSMPSDYLFDMPVKSTMPKSLNVRYQLQVLCTKVERFLVQQRRTLEANRHFDFEKYDECDKLLKGFASYLDNFKLLLKPKMRNRNGNSGSNADKFHTQRMERLLIGLRDWIKAAHLSVHVFNWEMDLEHRYSGAMTESHKSLNERAILLSGAELRAAEARGISAEDLFIAQRYKLGGPIYCVLEQHEFLSALIANPETYFPPSVVAICGPQKLGAVSMEQPSASEEEFEETEEVPSSPPRHTGRVPRFRS
modifications: left off: MBP, N-terminal, kept
As for B2, the interaction in pull-down result in assay [6] was “abolished the interaction with the Dm CN9BD–CAF40 module in vitro”. In addition, the “repression/degradation activity in tethering” value in assay [1] is recorded as “sufficient to abolish the repressive activity of Bam”.
For DDQQLDHNFKQMEEHLALMVEGNE [Bam CBM peptide (residues D13–E36)], the binding result in assay [7] and in assay [8] was “binds” each time.

B3: MBP-tagged full-length Bam (natural protein)
chain: MLNARDVCPEGNDDQQLDHNFKQMEEHLALMVEGNENEDPRKATCEYEDTNEDGATCTSGVLSEIQENFGRLRLCDVTAPLLEFHGLDCLQQIQKRSRHFAFDGSPAKKSRSGGVLVTGPKQKQLQKENVWNRKSKGSASADNIEKLPITIEKLHMIGLHGDCLEHNAVLRLMNLFRSLHDHLTADLGFSRQNSMPSDYLFDMPVKSTMPKSLNVRYQLQVLCTKVERFLVQQRRTLEANRHFDFEKYDECDKLLKGFASYLDNFKLLLKPKMRNRNGNSGSNADKFHTQRMERLLIGLRDWIKAAHLSVHVFNWEMDLEHRYSGAMTESHKSLNERAILLSGAELRAAEARGISAEDLFIAQRYKLGGPIYCVLEQHEFLSALIANPETYFPPSVVAICGPQKLGAVSMEQPSASEEEFEETEEVPSSPPRHTGRVPRFRS
Take B3: in assay [4], the binding result is reported as “binds”.

B4: Bam-N: Bam N-terminal fragment, residues 1–140 (protein, UniProt P22745 1-140, looked up, fragment)
chain: MLNARDVCPEGNDDQQLDHNFKQMEEHLALMVEGNENEDPRKATCEYEDTNEDGATCTSGVLSEIQENFGRLRLCDVTAPLLEFHGLDCLQQIQKRSRHFAFDGSPAKKSRSGGVLVTGPKQKQLQKENVWNRKSKGSAS
Take B4: the “F-Luc-5BoxB mRNA degradation in DCP2-depleted cells” value in assay [1] (DCP2 knockdown, DCP2 E361Q overexpressed) was “impaired”. In addition, in assay [1] (DCP2 knockdown, DCP2 E361Q overexpressed, F-Luc activity), the “F-Luc activity in DCP2-depleted cells” value is given as “not restored”. For the same molecule, in assay [1] (NOT1-depleted S2 cells), the “F-Luc-5BoxB mRNA degradation after NOT1 depletion” value was “partially suppressed degradation of F-Luc-5BoxB mRNA”. Moreover, the “repression/degradation activity in tethering” value in [1] was “retained the activity of the full-length protein”. For the same molecule, in assay [9], the “repression of deadenylation-resistant reporter” value is recorded as “repressed the expression of this reporter in S2 cells”.

B5: Bam-C: Bam C-terminal fragment, residues 141–442 (protein, UniProt P22745 141-442, looked up, fragment)
chain: ADNIEKLPITIEKLHMIGLHGDCLEHNAVLRLMNLFRSLHDHLTADLGFSRQNSMPSDYLFDMPVKSTMPKSLNVRYQLQVLCTKVERFLVQQRRTLEANRHFDFEKYDECDKLLKGFASYLDNFKLLLKPKMRNRNGNSGSNADKFHTQRMERLLIGLRDWIKAAHLSVHVFNWEMDLEHRYSGAMTESHKSLNERAILLSGAELRAAEARGISAEDLFIAQRYKLGGPIYCVLEQHEFLSALIANPETYFPPSVVAICGPQKLGAVSMEQPSASEEEFEETEEVPSSPPRHTGRVPRFRS
For the molecule B5, the “repression/degradation activity in tethering” value in assay [1] was “strongly impaired”.
